# ChEMBL document CHEMBL1144664, “Design, synthesis, and SAR of new pyrrole-oxindole progesterone receptor modulators leading to 5-(7-fluoro-3,3-dimethyl-2-oxo-2,3-dihydro-1H-indol-5-yl)-1-methyl-1H-pyrrole-2-carbonitrile (WAY-255348)” (J Med Chem, 2008)
# Activity calls are given as the source filed them. The calls are words filed in the database; no cut-off is given here.
# How the values were obtained:
# [1] = Drug level in Sprague-Dawley rat at 0.5 mg/kg, iv; type: ADME, organism-based; design: dose 0.5 mg/kg, route intravenous; conditions: in vivo
# Summary of the method: (§1)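 Female Sprague–Dawley rats dosed as 1-in-4 cassette or discrete studies. iv in DMSO/PEG200 20:80; po in aqueous 2% Tween 80/0.5% methyl cellulose. Parameters reported: C0, Cmax, t1/2, plasma clearance, Vss, AUC0-inf and %F.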
# [2] = molecular target: T1, Estrogen receptor (Homo sapiens) (UniProt P03372); test: Antagonist activity at human ER ligand binding domain expressed in african green monkey COS7 cells in presence of 17-beta-estradiol by Gal4 hybrid assay; type: cell-based; conditions: COS-7
# T1 sequence (whole entry): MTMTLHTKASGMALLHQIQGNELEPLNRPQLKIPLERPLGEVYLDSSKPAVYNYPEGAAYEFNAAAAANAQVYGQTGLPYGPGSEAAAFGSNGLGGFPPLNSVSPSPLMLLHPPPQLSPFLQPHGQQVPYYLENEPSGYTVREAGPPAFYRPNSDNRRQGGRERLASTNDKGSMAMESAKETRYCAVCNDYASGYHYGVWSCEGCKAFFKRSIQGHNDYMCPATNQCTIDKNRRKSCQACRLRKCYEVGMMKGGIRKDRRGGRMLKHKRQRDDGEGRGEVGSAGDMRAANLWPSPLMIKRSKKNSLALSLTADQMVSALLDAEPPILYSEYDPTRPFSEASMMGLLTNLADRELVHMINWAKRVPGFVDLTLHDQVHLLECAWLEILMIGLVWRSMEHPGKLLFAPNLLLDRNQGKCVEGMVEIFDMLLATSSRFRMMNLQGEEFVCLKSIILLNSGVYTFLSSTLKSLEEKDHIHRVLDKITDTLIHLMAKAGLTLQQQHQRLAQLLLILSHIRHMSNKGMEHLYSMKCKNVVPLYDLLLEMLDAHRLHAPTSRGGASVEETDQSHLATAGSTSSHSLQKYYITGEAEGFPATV
# Summary of the method: (§2)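 Gal4-steroid receptor LBD fusion plasmid plus GAL4_UAS (5 copies, E1b TATA)-luciferase reporter, 50 ng/well each, transfected 16 h into COS-7 cells grown in phenol red-free DMEM with 10% charcoal/dextran-treated FBS. Compound treatment 20 h, then luciferase read-out. Antagonist mode uses 3 nM aldosterone (hMR) or 5 nM 17β-estradiol (hER). Values are the average of at least duplicate determinations.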
# Rhesus monkey [3] = test: Effect on ovulation rate of rhesus monkey; type: functional, organism-based; conditions: Macaca mulatta
# Summary of the method: (§3)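 Adult female rhesus macaques (n=3) with regular cycles dosed 10 mg/(kg·day) po in 2% Tween 80/0.5% methylcellulose with cherry flavoring for 28 days from cycle day 2. Serum estradiol and progesterone measured every 3 days. Necropsy on day 28. Uterine weights are of half the uterus; KI-67 and mitotic indices counted per 1000 cells. Values given as mean ± SE.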
# [4] = AUC (0 to infinity) in cynomolgus monkey at 5 mg/kg, po; type: ADME, organism-based, Macaca fascicularis; design: dose 5 mg/kg, route oral, time infinity; conditions: plasma
# Cynomolgus monkey [5] = test: Induction of early menses in cynomolgus monkey at 5 mg/kg, po; type: organism-based, Macaca fascicularis; design: dose 5 mg/kg, route oral; conditions: in vivo
# [6] = Volume of distribution at steady state in Sprague-Dawley rat at 0.5 mg/kg, iv; type: ADME, organism-based; design: dose 0.5 mg/kg, route intravenous; conditions: in vivo, read-out: Vdss; summary of the method: as §1
# [7] = Stability in human liver microsome assessed as half life; type: ADME; conditions: liver microsomes
# Summary of the method: (§4)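 Female rat, cynomolgus monkey and human liver microsome stability; half-life (min) reported.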
# [8] = molecular target: T1, Estrogen receptor (Homo sapiens); test: Agonist activity at human ER ligand binding domain expressed in african green monkey COS7 cells by Gal4 hybrid assay; type: cell-based; conditions: COS-7; summary of the method: as §2
# [9] = Stability in rat liver microsome assessed as half life; type: ADME; conditions: liver microsomes; summary of the method: as §4
# [10] = Half life in cynomolgus monkey at 1 mg/kg, iv; type: ADME, organism-based, Macaca fascicularis; design: dose 1 mg/kg, route intravenous; conditions: in vivo
# Cynomolgus monkey [11] = test: Inhibition of ovulation in cynomolgus monkey assessed as basal level of progesterone at 10 mg/kg; type: functional, organism-based; design: dose 10 mg/kg; conditions: Macaca fascicularis
# Summary of the method: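 Normally cycling cynomolgus monkeys dosed orally, daily at 1, 3 or 10 mg/kg (n=4–6) or vehicle (n=2), in 2% Tween 80/0.5% methylcellulose for 30 days from cycle day 2. Serum sampled three times weekly; progesterone measured by radioimmunoassay to detect a luteal-phase rise as the sign of ovulation.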
# [12] = Half life in cynomolgus monkey at 5 mg/kg, po; type: ADME, organism-based, Macaca fascicularis; design: dose 5 mg/kg, route oral; conditions: in vivo
# [13] = Half life in Sprague-Dawley rat at 5 mg/kg, po; type: ADME, organism-based; design: dose 5 mg/kg, route oral; conditions: in vivo; summary of the method: as §1
# Progesterone receptor = molecular target: T2, Progesterone receptor (Homo sapiens, UniProt P06401); test: Antagonist activity at human PR expressed in human T47D cells assessed as inhibition of progesterone induced alkaline phosphatase; type: functional, cell-based
# T2 sequence (P06401 whole entry): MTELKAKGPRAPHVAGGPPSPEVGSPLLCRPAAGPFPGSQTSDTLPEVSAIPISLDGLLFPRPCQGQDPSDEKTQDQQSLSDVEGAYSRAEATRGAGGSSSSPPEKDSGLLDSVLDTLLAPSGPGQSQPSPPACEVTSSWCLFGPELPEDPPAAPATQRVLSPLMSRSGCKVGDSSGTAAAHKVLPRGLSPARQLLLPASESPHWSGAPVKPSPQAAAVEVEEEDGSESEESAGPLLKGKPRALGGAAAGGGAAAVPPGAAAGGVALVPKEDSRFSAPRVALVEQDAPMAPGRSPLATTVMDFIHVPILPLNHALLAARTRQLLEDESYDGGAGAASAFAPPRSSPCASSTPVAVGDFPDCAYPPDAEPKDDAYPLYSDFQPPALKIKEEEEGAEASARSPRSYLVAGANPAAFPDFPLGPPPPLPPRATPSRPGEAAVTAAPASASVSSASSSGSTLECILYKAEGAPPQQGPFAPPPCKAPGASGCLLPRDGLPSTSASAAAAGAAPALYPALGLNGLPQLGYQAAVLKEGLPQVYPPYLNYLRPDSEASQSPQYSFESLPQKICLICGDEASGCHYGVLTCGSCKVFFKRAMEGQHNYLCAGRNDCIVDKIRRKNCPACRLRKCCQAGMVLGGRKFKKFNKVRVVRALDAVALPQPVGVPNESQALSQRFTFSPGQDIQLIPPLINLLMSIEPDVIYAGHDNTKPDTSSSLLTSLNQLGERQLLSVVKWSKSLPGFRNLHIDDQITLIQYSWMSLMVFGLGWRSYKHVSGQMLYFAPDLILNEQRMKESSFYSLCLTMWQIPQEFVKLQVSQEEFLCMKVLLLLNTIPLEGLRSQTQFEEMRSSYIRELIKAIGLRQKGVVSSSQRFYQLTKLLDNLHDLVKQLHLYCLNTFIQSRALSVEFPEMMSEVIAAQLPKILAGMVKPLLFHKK
# Rhesus monkey [14] = test: Effect on endometrium weight of rhesus monkey; type: functional, Macaca mulatta; summary of the method: as §3
# [15] = Half life in Sprague-Dawley rat at 1 mg/kg, iv; type: ADME, organism-based; design: dose 1 mg/kg, route intravenous; conditions: in vivo; summary of the method: as §1
# Rhesus monkey [16] = test: Effect on endometrium thickness of rhesus monkey; type: functional, Macaca mulatta; summary of the method: as §3
compound,measurement,setting,value
Cn1c(C#N)ccc1-c1cc(F)c2c(c1)C(C)(C)C(=O)N2,C0,[1],385 ng/mL
same,Activity,[2],inactive
same,Activity,Rhesus monkey [3],inactive
same,AUC(0-inf),[4],5740 ng·h/mL
same,Activity,Cynomolgus monkey [5],75%
same,Vd,[6],2.9 L/kg
same,half-life,[7],> 0.5 h
same,Activity,[8],inactive
same,half-life,[9],0.433 h
same,half-life,[10],7.8 h
same,Activity,Cynomolgus monkey [11],Active
same,half-life,[12],15.7 h
same,half-life,[13],9.3 h
same,IC50,Progesterone receptor,5 nM
same,Activity,Rhesus monkey [14],60 mg
same,half-life,[15],9.4 h
same,Activity,Rhesus monkey [16],2.2 mm
